NTR1 agonist – agonists of human NTR1, primary screen, imaging, U2OS cells, beta-arrestin-GFP, high content | Neurotensin receptor type 1 (Homo sapiens), P30989 | 330,000 tested, 0.17% active | activation, % at 20 µM | NTR1-U2OS beta-arrestin-GFP spot imaging, agonist mode;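 active = activation at or above 40% of the spot to cytoplasm intensity ratio, with at least 20 cells analyzed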
Target sequence (P30989 whole entry, looked up): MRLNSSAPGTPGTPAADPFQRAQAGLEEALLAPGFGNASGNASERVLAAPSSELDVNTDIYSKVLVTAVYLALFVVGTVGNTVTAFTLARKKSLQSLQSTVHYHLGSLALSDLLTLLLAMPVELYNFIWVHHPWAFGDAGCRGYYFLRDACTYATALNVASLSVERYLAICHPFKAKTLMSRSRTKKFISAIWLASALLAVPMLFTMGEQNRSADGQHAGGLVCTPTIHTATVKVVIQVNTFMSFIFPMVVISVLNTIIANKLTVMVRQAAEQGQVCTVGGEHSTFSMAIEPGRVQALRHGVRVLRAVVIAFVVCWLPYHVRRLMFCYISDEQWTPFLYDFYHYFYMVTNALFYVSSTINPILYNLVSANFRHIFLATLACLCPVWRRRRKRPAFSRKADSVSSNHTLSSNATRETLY
Arr AP2 block – inhibitors of beta-arrestin/AP2 binding, primary screen, biochemical, GPCR trafficking, flow cytometry; FITC-arrestin peptide / GST-AP2 beads; AP2 beta2 appendage carries R879A mutation; inhibition, % at 10 µM; 340,000 tested, 0.31% active; AID 504490, 2011;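 active = inhibition above a set limit, near 3 SD of compounds lacking own fluorescence, cut at about 54% in these data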
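test system = AP2 appendage R879A on GSH beads | buffer or medium = PBS plus Tween 20 (0.05%) and BSA (0.1%) | incubation = 12 min plus 1 h, RT | detection = bead flow cytometry, FITC channel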
MIN6 prolif-1 – inducers of MIN6 beta-cell proliferation, primary screen, ATP luminescence, uHTS | MIN6 cells proliferation, ATPlite luminescence, 48 h; cells starved in 0.2% serum; 100% = growth in 10% serum | proliferation, % at 10 µM | 330,000 tested, 0.29% active;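 active = compounds whose signal lies at least 3.5 SD above the mean of all wells on their plate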
T cell HTS – modulators of CD8 T cell-vesicle binding, primary screen, mouse 2C CD8+ T cells, flow cytometry; 2C CD8+ T cell-vesicle binding; active compounds read low; response (vesicle binding), % at 7 µM; 330,000 tested, 0.068% active;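 active = response, share of CD8 T cells binding vesicles, and their 90th percentile fluorescence all below set limits, cut at about 80% in these data, passing the limit was not always enough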;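 also: values below 100% mean blocked vesicle binding to the CD8+ T cells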
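Incubation: binding step 1.5 h, 37 °C, antibody labelling 20 min, ice; system: murine 2C transgenic CD8+ T lymphocytes; technique: cytometric PE anti-B7-1 and Alexa647 anti-CD8 signals after 1% paraformaldehyde fixation; also added: QL9-charged Drosophila Ld/ICAM-1/B7-1 vesicles; control set: naked versus QL9-loaded vesicles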
V-ATPase pH – regulators of yeast V-ATPase proton pumping, primary screen, pHLuorin cytosolic pH fluorescence. AID 504577, 2011. S. cerevisiae. 350,000 tested, 0.37% active. response, % at 10 µM; in the data active = response mostly above about 7.3%, no sharp cut-off; inactive = mostly below about 5.4%; also: actives read high
XiGFP reactiv – activators of inactive X chromosome reactivation, primary screen, imaging, XiGFP fibroblasts, GFP high-content imaging, set 2; activation, % at 7.58 µM; 360,000 tested, 0.055% active; XiGFP mouse fibroblasts, % GFP-positive cells imaging, 3 d; cells co-treated with 5-aza-dC sensitizer; scaled so ellipticine positive control = 100%; AID 743238, 2013;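 active = mean normalized replicate activation at least 10% and every replicate at or above 10%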
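System: 68-5-11 XiGFP fibroblast line; Timing: 3 days compound exposure; Compound dosing: one concentration, pinned; Benchmarks: positive control ellipticine, 6 µM final; Buffer or medium: DMEM containing 5-aza-dC.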
MIN6 prolif-2 – inducers of beta-cell proliferation in MIN6, confirmation, MIN6 cells, mouse; shares compounds with MIN6 prolif-1; ATPlite luminescence, 48 h; cells kept in 0.2% serum; scaled between 0.2% and 10% serum; proliferation increase, % at 50 µM; 920 tested, under 10 active;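 active = proliferation increase above 40% at any of the four tested concentrations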
Hits are given with their value; n = inactive; x = no result given. An excerpt weighted towards active compounds, which were near 0.89% of everything screened.

SMILES	NTR1 agonist	Arr AP2 block	MIN6 prolif-1	T cell HTS	V-ATPase pH	XiGFP reactiv	others
CC(=O)N1[C@H](C(=O)NC2CCC2)[C@@H](CO)[C@@H]2Cn3c(ccc(C4=CCCC4)c3=O)[C@@H]21	x	x	x	x	x	n
OCCCCNCc1cc(Br)ccc1OCc1ccccc1F	n	n	n	27	n	n
COCCCn1c(=O)/c(=C\c2ccc(OC(F)F)c(OC)c2)s/c1=C(/C#N)C(N)=O	n	n	9.0	n	n	n	MIN6 prolif-2=n
O=C(COC(=O)c1cccc(-n2cnnn2)c1)c1ccccc1	n	n	n	n	n	n
O=C(Cn1cc2c(n1)CCCCC2)NCc1ccccn1	n	n	12	n	n	n	MIN6 prolif-2=n
C=CCn1c(-c2cccc(OC)c2)nc2nc3ccccc3nc21	n	n	9.1	n	n	x	MIN6 prolif-2=n
CO[C@@H]1CN(C)C(=O)c2ccc(NS(C)(=O)=O)cc2OC[C@@H](C)N(Cc2ccccc2)C[C@H]1C	x	x	x	x	x	n
O=C(Nc1ccccc1)N1CC(=O)N2[C@H](CO)[C@@H](c3ccc(-c4ccc(F)cc4)cc3)[C@H]2C1	x	x	x	x	x	n
COc1ccc(NC(=O)CCc2ccccc2)cc1S(=O)(=O)N1CCCCC1	n	n	n	n	n	140.7
Cc1c(C(=O)OCC(=O)NCc2ccco2)oc2ccccc12	n	n	n	65	n	n
COc1ccc(NS(=O)(=O)c2cccc(C(=O)NNC(=O)CNC(=O)c3cccc(C)c3)c2)cc1	n	n	9.7	n	n	n	MIN6 prolif-2=n
O=C([C@@H]1[C@@H](CO)[C@@H]2Cn3c(cccc3=O)[C@H]1N2C(=O)CC1CC1)N1CCc2ccccc2C1	x	x	x	x	x	n
CC[n+]1ccccc1/C=C/c1ccc(N(C)C)cc1	x	n	x	x	n	n
CN1C(=O)c2cc(NC(=O)Nc3cccc(Cl)c3)ccc2OC[C@@H]2O[C@H](CC(=O)O)CC[C@H]21	x	x	x	x	x	n
CCN1C(=O)N(CC)C2C1N(C(C)=O)C(=O)N2C(C)=O (centres undefined)	n	n	8.2	n	n	x	MIN6 prolif-2=n
C/C(=N\NC(=O)Cn1cc([N+](=O)[O-])cn1)c1ccco1	n	n	n	0.0	n	n
COc1cccc(C2NC(=O)NC(C)=C2C(=O)Nc2ccc(C)cc2)c1OC (centres undefined)	n	n	5.4	n	n	x	MIN6 prolif-2=n
C=CCOn1c(=O)c(-c2ccc(Br)cc2)[n+]([O-])c2ccccc21	n	n	8.9	n	n	n	MIN6 prolif-2=n
COc1ccc(CN(C)C[C@H]2Oc3ccc(NC(=O)C4CC4)cc3CC(=O)N([C@@H](C)CO)C[C@H]2C)cc1	x	x	x	x	x	n
Cc1cc(C)n2nc(SCC(=O)c3c(N)n(CC(C)C)c(=O)n(C)c3=O)nc2n1	n	n	n	n	17	n
O=C(NCCc1ccccc1)[C@H]1N[C@H]2c3ccc(-c4ccc(F)cc4)c(=O)n3C[C@H]2[C@@H]1CO	x	x	x	x	x	n
CCCc1cc(-c2nc(N)ncc2-c2ccc3c(c2)OCCCO3)c(O)cc1OC	49	n	n	n	n	x
Oc1ccc(Cl)cc1C=Nc1ccc2c3c(cccc13)CC2	n	n	n	n	n	30
COc1ccccc1S(=O)(=O)N[C@@H]1CC[C@@H](CC(=O)N2CCOCC2)O[C@H]1CO	x	x	x	x	x	n
Cc1nn(C)cc1C(C)NC(=O)c1cc(COc2cccc3cnccc23)on1 (centres undefined)	n	n	n	n	n	n
SMILES	NTR1 agonist	Arr AP2 block	MIN6 prolif-1	T cell HTS	V-ATPase pH	XiGFP reactiv	others
O=C(NCc1cccs1)c1cccnc1Cl	n	n	0.0	n	n	n	MIN6 prolif-2=n
Cc1c(NC(=O)c2cccc(S(=O)(=O)N(C)c3ccccc3)c2)c(=O)n(-c2ccccc2)n1C	x	n	x	x	n	n
CCCC#Cc1cnc2c(c1)C(=O)N([C@@H](C)CO)C[C@@H](C)[C@H](CN(C)C(=O)c1cccc(F)c1)O2	x	x	x	x	x	n
CO[C@@H]1CN(C)C(=O)c2ccc(NS(=O)(=O)CC(F)(F)F)cc2OC[C@@H](C)N(C(=O)c2ccc3c(c2)OCO3)C[C@@H]1C	x	x	x	x	x	n
CC(C)[C@H]1CCc2cnnn2COC[C@H](c2ccccc2)NC1=O	x	x	x	x	x	n
O=c1[nH]c(=O)n(C2C[C@H](O)[C@@H](CO)O2)cc1C(F)(F)F (some centres undefined)	n	n	n	n	n	n
CCOC(=O)C1CCCN(C2CC(=O)N(c3ccc(N4C(=O)CC(N5CCCC(C(=O)OCC)C5)C4=O)cc3)C2=O)C1 (centres undefined)	n	n	9.5	n	n	n	MIN6 prolif-2=n
Cc1ccccc1S(=O)(=O)N1[C@H](C#N)[C@@H](c2ccccc2-c2cccc(F)c2)[C@@H]1CO	x	x	x	x	x	n
CCOc1ccccc1N1CCN(C(=O)c2ccc(OCC(=O)N3CCOCC3)c(OC)c2)CC1	n	n	14	n	n	n	MIN6 prolif-2=n
CC1CCN(CC(=O)Nc2nc(-c3ccccc3)cs2)CC1	n	n	6.2	n	n	n	MIN6 prolif-2=n
CCn1c(SCC(=O)N/N=C/c2ccc(OC)c(OC)c2)nc2ccccc21	n	n	7.8	x	n	x	MIN6 prolif-2=n
CCOc1ccc(OCc2ccc(C(=O)NCc3ccncc3)o2)cc1	n	n	4.9	n	n	x	MIN6 prolif-2=n
Cc1cccc(N(C)S(=O)(=O)c2ccc3[nH]cc(C(=O)N4CCOCC4)c(=O)c3c2)c1	n	n	n	n	n	x
Cc1ccc(NS(=O)(=O)c2cccc(C(=O)NCC3(N(C)C)CCCCC3)c2)cc1	n	n	n	n	n	n
COc1ccc(CN(C)C[C@@H]2Oc3ccc(NC(=O)Nc4ccccc4)cc3CC(=O)N([C@H](C)CO)C[C@@H]2C)cc1	x	x	x	x	x	n
Cc1c(N=C2N=C(NC(=O)NC(C)(C)C)c3ccccc32)c(=O)n(-c2ccccc2)n1C	n	n	n	32	n	n
COc1ccc2oc(C)c(C(=O)c3ccc([N+](=O)[O-])cc3)c2c1	n	n	n	n	n	n
CC1(C)CC(=S)Nc2ccccc2S1	n	n	11	n	n	x	MIN6 prolif-2=n
O=C1CCC(C(=O)N2CCSCC2)CN1Cc1ccc(Cl)cc1 (centres undefined)	n	n	27	n	n	n	MIN6 prolif-2=n
COc1cc(OC)c(NC(=O)CC(=O)Nc2cc(Cl)c(OC)cc2OC)cc1Cl	n	n	n	n	n	n
O=C(CSc1nc(O)c(-c2ccccc2)c(=O)[nH]1)N1CCOCC1	n	n	n	n	n	n
COc1ccc(CN(C)C[C@@H]2OCCCC[C@@H](C)Oc3ccc(NC(=O)Nc4ccccc4)cc3C(=O)N([C@@H](C)CO)C[C@H]2C)cc1	x	x	x	x	x	n
Cc1oc2ccc(O)cc2c1C(=O)c1ccc(F)cc1	n	n	15	n	n	n	MIN6 prolif-2=n

Screens as filed in PubChem.
